Compounds with a hit are over-represented: about 1.7% of the library has one in this group of screens.
VIM-2 inh – blocks Pseudomonas aeruginosa VIM-2 metallo-beta-lactamase; purified VIM-2, nitrocefin hydrolysis, epi-absorbance fluorescence; inhibition, % at 5.6 µM; hit rate 0.89% among 290,000; AID 1527;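 active = inhibition above the mean of all tested compounds plus 3 SD, cutoff set per screening run, cut at about 7.5% in these data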;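 also: red hydrolysis product quenches plate fluorescence so inhibitors raise well fluorescence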
proCasp7 act – counter-screen: procaspase-7 (human) activation; recombinant procaspase-7, Ac-DEVD-pNA absorbance 405 nm; D23A/D198A/D206A triple mutant, cannot self-cleave; scale: DMSO 0, 5 µM enzyme 100; activation, % at 8.5 µM; hit rate 0.093% among 330,000; AID 463210;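 active = percent activation above the screen-wide mean plus 3 SD, cut at about 25% in these data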
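Test system: Procaspase-7 triple mutant (PC-7 D3A). Also added: Ac-DEVD-pNA substrate, 400 µM as added. Schedule: 1 h enzyme–compound preincubation and 2 h substrate reaction, both 25 °C. Signal: p-Nitroaniline absorbance at 405 nm, read at 0 and 120 min. Control set: low DMSO alone, high DMSO plus 5 µM PC-7.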
IMP-1 inhibitor – blocks Pseudomonas aeruginosa IMP-1 metallo-beta-lactamase. purified IMP-1, nitrocefin hydrolysis, epi-absorbance fluorescence. inhibition, % at 5.6 µM. hit rate 0.45% among 290,000;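 active = inhibition above the mean plus 3 SD of all compounds in the same screening run, cut at about 4.5% in these data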
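Assay system: purified recombinant IMP-1 beta-lactamase. Input: IMP-1 0.2 nM before substrate addition. Buffer or medium: Zinc- and detergent-supplemented HEPES buffer, pH 7.1. Schedule: 25 °C, 15 min preincubation, 25 min reaction. Signal: Epi-absorbance fluorescence, 480 nm excitation, 530 nm emission. Evaluation: percent inhibition from optical density relative to buffer-blank wells.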
proCasp3 act – activates human procaspase-3 | recombinant procaspase-3 D3A, Ac-DEVD-pNA absorbance 405 nm | activation, % at 8.5 µM | AID 463141 | hit rate 0.11% among 330,000;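 active = activation above the mean of all tested compounds plus 3 SD, cut at about 21% in these data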
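material = Procaspase-3 D3A mutant | probe or stimulus = Ac-DEVD-pNA | compound = single dose, 8.5 µM nominal compound, 0.8% DMSO | timing = 1 h preincubation, 2 h reaction | measured by = 405 nm absorbance of p-nitroaniline, reads at 0 and 120 min | benchmarks = DMSO-only low control, 5 µM PC-3 D3A high control | repeats = singlicate, each compound tested once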
PolyA inhibitor – inhibitors of polyadenylation in S. cerevisiae. S. cerevisiae SKY197-pL101 polyadenylation reporter, beta-gal luminescence; efflux-impaired pdr1/pdr3 knockout yeast; score 100 = 6 SD above DMSO. activity score, % at 12 µM. hit rate 0.02% among 300,000;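 active = lowest replicate activity score at least 50, where 100 means six control SD above control mean; inconclusive = lowest score under 50 but half or more replicates reach 50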;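 also: yeast exposed to compound for 9 h at 30 °C; higher score means more reporter readthrough which indicates perturbed polyadenylation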
Neddylation inh – inhibitors of human cullin neddylation. calls only at 25 µM. P61081+Q13564. hit rate 0.58% among 360,000. TR-FRET cullin neddylation, biochemical. AID 651699; in the data active = inhibition above about 36%
Target sequence (P61081 whole entry, looked up): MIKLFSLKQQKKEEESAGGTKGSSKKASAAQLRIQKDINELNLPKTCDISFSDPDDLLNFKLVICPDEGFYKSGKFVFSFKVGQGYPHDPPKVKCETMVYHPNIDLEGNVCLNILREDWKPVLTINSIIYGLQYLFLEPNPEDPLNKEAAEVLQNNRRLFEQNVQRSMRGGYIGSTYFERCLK
Target sequence (Q13564 whole entry, looked up): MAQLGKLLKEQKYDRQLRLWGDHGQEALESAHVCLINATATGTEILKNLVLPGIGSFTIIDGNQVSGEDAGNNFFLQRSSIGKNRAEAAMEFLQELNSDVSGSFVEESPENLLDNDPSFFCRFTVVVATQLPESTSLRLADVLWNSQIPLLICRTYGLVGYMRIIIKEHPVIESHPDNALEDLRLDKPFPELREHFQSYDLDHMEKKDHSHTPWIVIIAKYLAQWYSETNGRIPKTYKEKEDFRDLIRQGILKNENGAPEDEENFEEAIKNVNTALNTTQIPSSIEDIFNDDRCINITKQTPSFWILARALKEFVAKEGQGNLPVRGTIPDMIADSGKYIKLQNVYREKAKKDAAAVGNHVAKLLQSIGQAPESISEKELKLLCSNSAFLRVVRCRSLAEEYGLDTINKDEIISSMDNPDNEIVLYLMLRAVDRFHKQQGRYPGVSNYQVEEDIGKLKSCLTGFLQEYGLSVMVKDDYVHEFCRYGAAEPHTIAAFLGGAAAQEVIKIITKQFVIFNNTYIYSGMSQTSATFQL
Each line names hits and unclear results; the compound was inactive in the other large screens.

COc1ccc(-c2nnc(SCC(=O)N3CCCCC3)o2)cc1OC	none
CN1C(=O)C2(OCC(C)([N+](=O)[O-])CO2)c2ccccc21 (stereo unspecified)	none
CC(Cc1ccccn1)NC(=O)c1ccc(OC2CCN(CCc3ccccc3)CC2)cc1 (stereo unspecified)	none (no result: proCasp7 act, proCasp3 act)
CC(C)Cc1nnc(NS(=O)(=O)Cc2ccccc2)s1	VIM-2 inh 10.0
CC(Oc1ccc2c3c(c(=O)oc2c1)CCC3)C(=O)NCCN1CCOCC1 (stereo unspecified)	VIM-2 inh 12
CC(C)c1cc(NCC2CCCO2)n2c(nc3ccccc32)c1C#N (stereo unspecified)	VIM-2 inh 9.9 (not shown: Neddylation inh)
CN(C)CCOc1cc(Cl)cc(Cl)c1	none
CCOC(=O)N1CCN(C(=O)CSc2cc(C)nc3c(-c4ccccc4OC)c(C)nn23)CC1	none
CNc1ccc(Br)cc(C(=O)/C=C/c2cccc(Cl)c2Cl)c1=O	IMP-1 inhibitor 5.9 (no result: proCasp7 act, proCasp3 act, PolyA inhibitor)
O=C(N/N=C/c1sc(N2CCOCC2)nc1-c1ccccc1)c1ccccc1Cl	none (not shown: Neddylation inh)
NC(=S)Nc1ccc(Oc2ccc(NC(N)=S)cc2)cc1	IMP-1 inhibitor 14.6
Cc1cccn2c(=O)c(C=Nc3ccc(Cl)cc3)c(NCCO)nc12	none
Clc1ccc(C2Nc3ccccc3-n3cccc32)cc1 (stereo unspecified)	proCasp7 act 27.7
CC(C)CNC(=O)COC(=O)c1c2c(nc3ccccc13)/C(=C/c1cccs1)CC2	IMP-1 inhibitor 6.7 (not shown: Neddylation inh)
CCCC[n+]1ccn(-c2nc3ccccc3nc2[N-]S(=O)(=O)c2ccccc2)c1	none
Cc1ccc(C(=O)O)cc1-c1ccc(/C=C2/NC(=O)N(c3ccccc3)C2=O)o1	Neddylation inh active
Cc1cc(C)cc(Nc2ccc(C(=O)O)cc2N)c1	none (not shown: Neddylation inh)
COC(=O)c1cccc(C23CC4(C2)[C@H](CN(Cc2ccc(-c5ccccc5)cc2)[C@@H]4c2ccccc2)C3c2ccc(C(F)(F)F)cc2)c1 (stereo partly specified)	none (no result: VIM-2 inh, IMP-1 inhibitor, Neddylation inh)
COc1ccc(-c2cc(OC(=O)c3ccc(F)cc3)c3c(C)oc(C)c3c(=O)c2)cc1	IMP-1 inhibitor 4.9 (no result: PolyA inhibitor, Neddylation inh)
CCS(=O)(=O)N1CCC(C(=O)NCc2ccc(F)cc2)CC1	none
CC(OC(=O)/C=C/c1cccc(F)c1)C(=O)NC1CCCCC1C (stereo unspecified)	none
Cc1ccccc1NC(=O)CSc1nc(N)c(C#N)c(-c2cccs2)c1C#N	IMP-1 inhibitor 12
Cc1ccc(CC(=O)Nc2ccccc2N2CCOCC2)cc1C	IMP-1 inhibitor 6.3 (no result: PolyA inhibitor)
O=C(O)Cn1c(=O)c(-c2ccccc2)nc2ccccc21	PolyA inhibitor inconclusive, Neddylation inh active
CCN1CCCC1CNC(=O)c1cc2cc(F)ccc2[nH]1 (stereo unspecified)	Neddylation inh active
O=C(O)Cn1c(-c2ccccc2)nc2ccccc21	none
COc1cccc(-c2cc(C(F)(F)F)nc(-n3cncn3)n2)c1	VIM-2 inh 8.7
CC1CCCCN1C(=O)c1cc2c(=O)n3ccccc3nc2s1 (stereo unspecified)	none (not shown: Neddylation inh)
O=C(CSc1nc2ccccc2s1)NNC(=S)Nc1ccc(Br)cc1	none
Cc1ccc(Nc2nc(Cl)nc(NC(C)(C)C)n2)cc1	none
CCOC(=O)c1cnc(-n2nc(C)cc2C)nc1Nc1ccccc1OC	none (no result: proCasp7 act, proCasp3 act, PolyA inhibitor, Neddylation inh)
O=C(CSc1nc2ccccc2s1)NNC(=S)Nc1ccccc1	VIM-2 inh 9.7
O=C(CCc1ccccc1)NCC1OCCc2ccccc21 (stereo unspecified)	none
COc1ccc(-c2cc3c(=O)n(CC(=O)NCCCc4ccccc4)ncn3n2)cc1	IMP-1 inhibitor 15
Nc1cc(N)cc(-c2nc3ccccc3[nH]2)c1	Neddylation inh active (not shown: PolyA inhibitor)
NC(=O)c1ccc[n+]([C@H]2O[C@@H](COP(=O)([O-])OP(=O)(O)OC[C@H]3O[C@@H](n4cnc5c(N)ncnc54)[C@H](O)[C@@H]3O)[C@H](O)[C@@H]2O)c1	Neddylation inh active (no result: VIM-2 inh, IMP-1 inhibitor, PolyA inhibitor)
O=C(CN1C(=O)NC2(CCc3ccccc32)C1=O)c1ccc2c(c1)OCCO2 (stereo unspecified)	none
COc1ccc(-c2csc(NC(=O)c3ccccc3Br)c2C(=O)O)cc1	none
Fc1cccc(Nc2nc3ccccc3n3cnnc23)c1	none
CCOCCCNc1c2c(nc3cc(-c4ccc(F)cc4)nn13)CCC2	none
Nc1c(C(=O)Nc2cccc(F)c2)nnn1-c1ccc2c(c1)OCCO2	IMP-1 inhibitor 18
COc1ccc(C2=NC(=O)NC2c2ccc(OC)cc2)cc1 (stereo unspecified)	none
Cc1cc(Nc2ccccc2C(=O)O)n2ncnc2n1	Neddylation inh active (not shown: VIM-2 inh, proCasp7 act, IMP-1 inhibitor, proCasp3 act, PolyA inhibitor)
CCCOc1ccccc1/C=C1/C(=O)ON=C1C	VIM-2 inh 8.2
COc1ccc(OC)c(NCc2nnc(-c3ccccc3)o2)c1	none (no result: proCasp7 act, proCasp3 act)
O=C(c1cc2c(=O)n3ccccc3nc2s1)N1CCN(Cc2ccccc2)CC1	VIM-2 inh 8.2 (not shown: Neddylation inh)
Cc1c(OC(C(=O)O)c2ccccc2)ccc2c3c(c(=O)oc12)CCC3 (stereo unspecified)	VIM-2 inh 7.7 (no result: proCasp7 act, proCasp3 act)
C=Cc1ncc(OC)c2c1[nH]c1ccccc12	Neddylation inh active (no result: VIM-2 inh, IMP-1 inhibitor)
COc1cccc2sc3ccc(NCCC4CCCN4C)cc3c(=O)c12 (stereo unspecified)	VIM-2 inh 8.4
Cc1csc(NC(=O)CCCSc2nc3ccccc3s2)n1	none
O=c1oc2ccccc2c2c1cnc1ccccc12	none (no result: VIM-2 inh, IMP-1 inhibitor, PolyA inhibitor)
Cc1cccc(-c2noc(CCC(=O)NCC3CCCO3)n2)c1 (stereo unspecified)	none
O=C1C2CC=CCC2C(=O)N1c1cccc(OS(=O)(=O)c2ccc3ccccc3c2)c1 (stereo unspecified)	none
CCN(CC)CCNC(=O)C(C)c1nn(C)c(=O)c2ccccc12 (stereo unspecified)	none (no result: PolyA inhibitor)
Cc1csc(NC(=O)CSc2nc3ccccc3s2)n1	IMP-1 inhibitor 4.6
Cc1cccc(C(=O)NNC(=O)C2CC2)c1	VIM-2 inh 8.7
O=C(O)C(Cc1ccccc1)NC(=O)C(Cc1ccccc1)NC(=O)C12CC3CC(CC(C3)C1)C2 (stereo unspecified)	none (no result: VIM-2 inh, IMP-1 inhibitor)
O=C(CCC(=O)c1cccs1)c1cccs1	IMP-1 inhibitor 4.6
CCN1CCCC1CNc1ncnc2c1[nH]c1ccc(Cl)cc12 (stereo unspecified)	VIM-2 inh 12
CCc1[nH]nc2c1C1(CCN(C(=O)OCc3ccccc3)CC1)C(C#N)=C(N)O2	VIM-2 inh 10.7
O=C(Nc1nnc(SCC(=O)N2CCCCC2)s1)c1ccccc1F	VIM-2 inh 9.2
CN(C)CC1CCC/C(=C\c2ccc(OC(=O)/C=C/c3ccccc3)cc2)C1=O (stereo unspecified)	none (no result: VIM-2 inh, proCasp7 act, IMP-1 inhibitor, proCasp3 act, PolyA inhibitor)
COc1ccc(CCNC(=O)c2cc3c(=O)n4ccccc4nc3n(Cc3ccco3)c2=N)cc1OC	VIM-2 inh 8.1
O=C(c1ccco1)N1CCN(C(=O)c2cc3ccccc3oc2=O)CC1	none
Cc1nc(N2CCN(C(=O)c3ccco3)CC2)c2oc3ccccc3c2n1	none (no result: VIM-2 inh, IMP-1 inhibitor)
O=C(NCCCN1CCCCC1)c1ccc2c(c1)NC(=O)c1ccccc1S2	none
Cc1cc(C(=O)N/N=C/c2cc(N=Nc3ccccc3)ccc2O)n[nH]1	proCasp7 act 26

High-throughput results: PubChem, several laboratories
